Columns and labels:
[1] = biological target: T1, Phosphotyrosine protein phosphatase (Mycobacterium tuberculosis, UniProt A0A045ISB3); assay: Inhibition of Mycobacterium tuberculosis His-tagged PtpB expressed in Escherichia coli Rosetta 2 (DE3) using pNPP as substrate after 30 mins by spectrophotometric method
T1 sequence (A0A045ISB3 whole entry): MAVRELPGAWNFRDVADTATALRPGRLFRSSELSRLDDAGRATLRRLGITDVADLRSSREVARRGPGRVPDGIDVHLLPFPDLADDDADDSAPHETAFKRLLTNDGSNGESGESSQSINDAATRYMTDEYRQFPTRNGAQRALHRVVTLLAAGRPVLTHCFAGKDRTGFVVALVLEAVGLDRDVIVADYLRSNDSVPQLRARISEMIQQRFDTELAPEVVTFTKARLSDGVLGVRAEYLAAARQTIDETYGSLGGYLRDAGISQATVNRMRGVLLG

[2] = biological target: T2, Tyrosine-protein phosphatase non-receptor type 1 (Homo sapiens, UniProt P18031); assay: Inhibition of human PTPN1 expressed in Escherichia coli Rosetta 2 (DE3) using pNPP as substrate after 45 mins by spectrophotometric method
T2 sequence (P18031 whole entry): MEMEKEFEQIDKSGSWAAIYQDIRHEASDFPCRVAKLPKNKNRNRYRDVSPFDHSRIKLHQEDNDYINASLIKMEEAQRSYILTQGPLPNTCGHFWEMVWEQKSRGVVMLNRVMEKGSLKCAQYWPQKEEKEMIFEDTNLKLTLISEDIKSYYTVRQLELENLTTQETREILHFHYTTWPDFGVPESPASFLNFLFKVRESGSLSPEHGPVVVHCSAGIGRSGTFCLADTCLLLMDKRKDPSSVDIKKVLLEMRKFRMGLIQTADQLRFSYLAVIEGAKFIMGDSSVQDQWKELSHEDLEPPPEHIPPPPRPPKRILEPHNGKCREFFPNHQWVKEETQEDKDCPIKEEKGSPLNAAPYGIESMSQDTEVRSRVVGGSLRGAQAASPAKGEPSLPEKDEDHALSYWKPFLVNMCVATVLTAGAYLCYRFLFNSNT

[3] = biological target: T3, Tyrosine-protein phosphatase non-receptor type 2 (Homo sapiens, UniProt P17706); assay: Inhibition of human PTPN2 expressed in Escherichia coli Rosetta 2 (DE3) using pNPP as substrate after 45 mins by spectrophotometric method
T3 sequence (P17706 whole entry): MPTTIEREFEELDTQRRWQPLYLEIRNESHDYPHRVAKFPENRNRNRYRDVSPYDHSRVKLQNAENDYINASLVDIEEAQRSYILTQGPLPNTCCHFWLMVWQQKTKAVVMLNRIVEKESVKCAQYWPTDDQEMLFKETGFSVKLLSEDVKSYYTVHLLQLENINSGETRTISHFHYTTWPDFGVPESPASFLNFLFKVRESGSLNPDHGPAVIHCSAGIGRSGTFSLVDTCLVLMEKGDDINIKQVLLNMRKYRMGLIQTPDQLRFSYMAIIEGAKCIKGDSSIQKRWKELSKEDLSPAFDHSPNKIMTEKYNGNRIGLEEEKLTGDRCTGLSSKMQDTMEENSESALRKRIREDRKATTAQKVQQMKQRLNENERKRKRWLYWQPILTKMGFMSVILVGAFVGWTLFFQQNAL

[4] = biological target: T4, Tyrosine-protein phosphatase non-receptor type 5 (Homo sapiens, UniProt P54829); assay: Inhibition of human PTPN5 expressed in Escherichia coli Rosetta 2 (DE3) using pNPP as substrate after 45 mins by spectrophotometric method
T4 sequence (P54829 whole entry): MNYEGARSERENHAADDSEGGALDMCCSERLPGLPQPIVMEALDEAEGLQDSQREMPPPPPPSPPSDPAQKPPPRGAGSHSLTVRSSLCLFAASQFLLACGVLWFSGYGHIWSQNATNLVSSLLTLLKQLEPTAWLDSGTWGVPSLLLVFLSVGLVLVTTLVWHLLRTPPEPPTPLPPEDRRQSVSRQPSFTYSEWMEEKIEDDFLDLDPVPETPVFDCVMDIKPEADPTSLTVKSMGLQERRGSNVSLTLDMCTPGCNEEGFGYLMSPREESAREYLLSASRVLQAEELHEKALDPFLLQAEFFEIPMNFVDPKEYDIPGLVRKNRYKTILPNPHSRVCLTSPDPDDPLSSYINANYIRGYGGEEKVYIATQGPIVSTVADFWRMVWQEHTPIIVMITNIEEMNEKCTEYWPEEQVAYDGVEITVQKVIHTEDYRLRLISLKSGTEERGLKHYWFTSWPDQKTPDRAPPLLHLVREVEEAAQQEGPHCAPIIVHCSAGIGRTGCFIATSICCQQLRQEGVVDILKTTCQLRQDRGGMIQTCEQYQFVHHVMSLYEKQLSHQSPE

[5] = test system: Mycobacterium tuberculosis; assay: Antitubercular activity against Mycobacterium tuberculosis H37Rv after 5 days at 200 uM relative to control; format: functional; conditions: 120 h
Method in brief: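 M. tuberculosis grown in liquid culture with compound at a fixed 200 μM for 5 days. Growth inhibition expressed as percent of control.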

[6] = test system: Mycobacterium tuberculosis; assay: Antitubercular activity against Mycobacterium tuberculosis H37Rv after 5 days; format: functional, organism-based; conditions: 120 h
[7] = biological target: T5, E. coli GroEL/ES (Escherichia coli, UniProt P0A6F5); assay: Inhibition of Escherichia coli GroEL expressed in Escherichia coliDH5alpha/Escherichia coli GroES expressed in Escherichia coli BL21 (DE3) assessed as reduction in GroEL/GroES-mediated denatured pig heart mitochondrial MDH refolding by measuring MDH enzyme activity using sodium mesoxalate as substrate after 20 to 40 mins by spectrometric analysis
T5 sequence (P0A6F5 whole entry, looked up): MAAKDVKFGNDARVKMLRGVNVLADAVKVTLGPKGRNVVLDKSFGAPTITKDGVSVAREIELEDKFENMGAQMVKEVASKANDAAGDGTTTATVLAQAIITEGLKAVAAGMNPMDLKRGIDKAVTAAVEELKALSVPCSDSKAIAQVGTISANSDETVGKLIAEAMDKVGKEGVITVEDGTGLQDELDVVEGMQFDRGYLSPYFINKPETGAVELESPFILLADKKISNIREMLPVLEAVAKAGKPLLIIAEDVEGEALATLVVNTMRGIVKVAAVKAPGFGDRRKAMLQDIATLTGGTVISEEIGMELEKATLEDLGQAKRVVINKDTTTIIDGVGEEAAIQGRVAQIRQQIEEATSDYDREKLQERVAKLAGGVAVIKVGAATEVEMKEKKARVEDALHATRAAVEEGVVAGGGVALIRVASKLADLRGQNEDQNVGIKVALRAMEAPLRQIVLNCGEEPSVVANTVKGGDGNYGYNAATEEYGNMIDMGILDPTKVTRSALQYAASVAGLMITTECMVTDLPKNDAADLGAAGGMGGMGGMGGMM

[8] = biological target: HSP60/HSP10 (Homo sapiens, UniProt P10809); assay: Inhibition of human HSP60 expressed in Escherichia coli Rosetta 2(DE3)/human HSP10 expressed in Escherichia coli Rosetta 2(DE3) pLysS cells assessed as reduction in HSP60/HSP10-mediated denatured pig heart mitochondrial MDH refolding by measuring MDH enzyme activity using sodium mesoxalate as substrate after 40 to 60 mins by spectrometric analysis
HSP60/HSP10, sequence (P10809 whole entry): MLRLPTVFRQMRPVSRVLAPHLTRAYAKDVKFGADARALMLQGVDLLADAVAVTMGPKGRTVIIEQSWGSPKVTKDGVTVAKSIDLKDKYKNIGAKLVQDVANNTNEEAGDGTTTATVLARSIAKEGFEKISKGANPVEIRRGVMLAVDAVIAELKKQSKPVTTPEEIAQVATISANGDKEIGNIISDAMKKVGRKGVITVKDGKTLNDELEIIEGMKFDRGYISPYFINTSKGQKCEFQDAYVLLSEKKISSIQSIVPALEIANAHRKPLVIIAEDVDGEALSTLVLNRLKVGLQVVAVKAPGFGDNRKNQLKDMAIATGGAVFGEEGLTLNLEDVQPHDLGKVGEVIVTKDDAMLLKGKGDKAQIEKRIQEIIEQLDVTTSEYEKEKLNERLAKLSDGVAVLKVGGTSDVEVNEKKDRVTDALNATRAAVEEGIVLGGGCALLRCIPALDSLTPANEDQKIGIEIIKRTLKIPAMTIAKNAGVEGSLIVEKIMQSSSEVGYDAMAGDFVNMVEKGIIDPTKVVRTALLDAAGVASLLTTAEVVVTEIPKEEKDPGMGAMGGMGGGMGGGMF
HSP60/HSP10, sequence (P61604 whole entry, further chain): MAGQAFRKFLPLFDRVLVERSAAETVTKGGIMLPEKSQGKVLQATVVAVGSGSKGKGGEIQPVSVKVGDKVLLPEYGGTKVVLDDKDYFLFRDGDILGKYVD

[9] = Selectivity index, ratio of IC50 for human PTPN1 to IC50 for Mycobacterium tuberculosis PtpB
[10] = Selectivity ratio of IC50 for inhibition of human HSP60 expressed in Escherichia coli Rosetta 2(DE3)/human HSP10 expressed in Rosetta 2(DE3) pLysS cells to IC50 for inhibition of Escherichia coli GroEL expressed in Escherichia coli DH5alpha/Escherichia coli GroES expressed in Escherichia coli BL21 (DE3)
Method in brief: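 Ratio of IC50s from two analogous chaperonin-mediated refolding assays: human HSP60/10 and E. coli GroEL/ES each refold denatured malate dehydrogenase (dMDH). Refolding is followed through the recovered MDH enzymatic activity in a coupled read-out. IC50s come from dose-response testing. GroEL subunits are at 700 nM in the GroEL/ES assay.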

[11] = Inhibition of refolded rhodanese (unknown origin) preincubated with Escherichia coli GroEL/GroES for 60 mins by measuring rhodanese enzyme activity followed by compound addition by Fe(SCN)3 dye based spectrometric analysis; set-up: species or system Homo sapiens
[12] = biological target: T6, Malate dehydrogenase, mitochondrial (Sus scrofa, UniProt P00346); assay: Inhibition of refolded pig heart mitochondrial MDH preincubated with Escherichia coli GroEL/GroES for 45 mins using sodium mesoxalate as substrate followed by compound addition and measured after 20 to 30 mins by spectrometric analysis
T6 sequence (P00346 whole entry): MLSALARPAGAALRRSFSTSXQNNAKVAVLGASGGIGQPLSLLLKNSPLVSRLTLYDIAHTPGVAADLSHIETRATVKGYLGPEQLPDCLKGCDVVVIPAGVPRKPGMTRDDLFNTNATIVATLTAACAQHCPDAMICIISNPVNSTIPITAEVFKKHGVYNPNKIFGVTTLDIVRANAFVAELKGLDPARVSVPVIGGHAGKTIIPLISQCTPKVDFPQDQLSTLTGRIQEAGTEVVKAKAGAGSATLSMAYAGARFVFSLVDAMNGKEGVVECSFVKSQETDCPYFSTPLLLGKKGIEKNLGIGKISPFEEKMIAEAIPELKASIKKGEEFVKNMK

[13] = biological target: T5, E. coli GroEL/ES; assay: Inhibition of Escherichia coli GroEL expressed in Escherichia coli DH5alpha/Escherichia coli GroES expressed in Escherichia coli BL21 (DE3) assessed as reduction in GroEL/GroES-mediated denatured rhodanese refolding by measuring rhodanese enzyme activity after 45 mins by Fe(SCN)3 dye based spectrometric analysis
[14] = Cytotoxicity against human THLE3 cells assessed as reduction in cell viability after 48 hrs by Alamar blue assay; format: cell-based
Method in brief: (§1)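 Alamar Blue viability read-out. Human liver (THLE-3) and kidney (HEK 293) cells incubated with compound for 48 h. Tested in dose-response to derive CC50.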

[15] = Cytotoxicity against human HEK293 cells assessed as reduction in cell viability after 48 hrs by Alamar blue assay; format: cell-based; method in brief: as §1

SMILES | IC50 [1] | IC50 [2] | IC50 [3] | IC50 [4] | inhibition at 200 µM [5] | EC50 [6] | IC50 [7] | IC50 [8] | Ratio IC50 [9] | Ratio IC50 [10] | IC50 [11] | IC50 [12] | IC50 [13] | CC50 at 48 h [14] | CC50 at 48 h [15]
O=S(=O)(Nc1ccc(-c2nc3cc(NS(=O)(=O)c4cccc(O)c4)ccc3o2)cc1)c1cccc(O)c1 | 1.5 µM | 38 µM | 84 µM | 47 µM | 80% | 84 µM | 0.97 µM | 17 µM | 25 | 18 |  |  |  |  | 
NCc1ccc(S(=O)(=O)Nc2ccc3oc(-c4ccc(NS(=O)(=O)c5ccc(Cl)s5)cc4)nc3c2)cc1 | 4.4 µM | 42 µM | 61 µM | 62 µM | 91% | 59 µM | 4.6 µM | 37 µM | 9.5 | 8 |  |  |  |  | 
O=S(=O)(Nc1ccc(-c2nc3cc(NS(=O)(=O)c4ccc(F)cc4)ccc3o2)cc1)c1ccc(F)cc1 | 18 µM | 27 µM | 28 µM | 23 µM | 48% | 66 µM | 3.3 µM | 67 µM | 1.3 | 20 |  |  |  |  | 
O=S(=O)(Nc1ccc(-c2nc3cc(NS(=O)(=O)c4ccccc4F)ccc3o2)cc1)c1ccccc1F | 16 µM | 36 µM | 31 µM | 26 µM | 54% | 45 µM | 20 µM | 57 µM | 1.6 | 2.9 |  |  |  |  | 
O=S(=O)(Nc1ccc(-c2nc3cc(NS(=O)(=O)c4ccc(O)cc4)ccc3o2)cc1)c1ccc(O)cc1 | 12 µM | 27 µM | 75 µM | 35 µM | 66% | 94 µM | 0.23 µM | 14 µM | 2.3 | 61 |  |  |  |  | 
O=S(=O)(Nc1ccc2oc(-c3ccc(NS(=O)(=O)c4ccc(Cl)s4)cc3)nc2c1)c1ccccc1 | 8.8 µM | 14 µM | 28 µM | 24 µM | 72% | 40 µM | 5.6 µM | 9 µM | 1.6 | 1.6 |  |  |  |  | 
O=S(=O)(Nc1ccc(-c2nc3ccccc3o2)cc1)c1ccccc1C(F)(F)F | 58 µM | 44 µM | 61 µM | 53 µM | 58% | > 200 µM | 75 µM | 74 µM |  |  | > 100 µM | > 63 µM | 166 µM | 91 µM | > 100 µM
O=S(=O)(Nc1ccc(-c2nc3ccccc3o2)cc1)c1cccs1 | 48 µM | > 100 µM | > 100 µM | 93 µM | 68% | > 200 µM | > 100 µM | 63 µM |  |  | > 100 µM | > 63 µM | 239 µM | 98 µM | > 100 µM
O=[N+]([O-])c1cc(S(=O)(=O)Nc2ccc(-c3nc4ccccc4o3)cc2)ccc1Cl | 35 µM | 38 µM | 62 µM | 46 µM | 52% | 193 µM | 20 µM | 17 µM |  |  | > 100 µM | > 63 µM | 44 µM | 24 µM | 85 µM
C=Cc1ccc(S(=O)(=O)Nc2ccc(-c3nc4ccccc4o3)cc2)cc1 | 52 µM | 47 µM | 33 µM | 31 µM | 73% | > 200 µM | 91 µM | > 100 µM |  |  | > 100 µM | > 63 µM | 165 µM | 82 µM | > 100 µM
NCc1ccc(S(=O)(=O)Nc2ccc(-c3nc4cc(NS(=O)(=O)c5ccc(Cl)s5)ccc4o3)cc2)cc1 | 9.1 µM | 56 µM | 91 µM | 75 µM | 94% | 26 µM |  | 48 µM | 6.2 | 37 |  |  |  |  | 
O=S(=O)(Nc1ccc(-c2nc3ccccc3o2)cc1)c1ccc(Cl)s1 | 32 µM | 63 µM | 72 µM | 64 µM | 70% | 185 µM | 53 µM | 31 µM |  |  | > 100 µM | > 63 µM | 156 µM | 85 µM | > 100 µM
O=S(=O)(Nc1ccc(-c2nc3ccccc3o2)cc1)c1ccccc1 | 80 µM | 65 µM | 66 µM | 51 µM | 71% | 179 µM | 94 µM | > 100 µM |  |  | > 100 µM | > 63 µM | 217 µM | 96 µM | > 100 µM

Reference: ChEMBL document CHEMBL4387722
